From ChEMBL document CHEMBL4373696, “Probing the Existence of a Metastable Binding Site at the β2-Adrenergic Receptor with Homobivalent Bitopic Ligands” (J Med Chem, 2019)

What was measured:
[1] = molecular target: T1, Beta-1 adrenergic receptor (Homo sapiens, UniProt P08588); experiment: Antagonist activity at beta1 adrenergic receptor (unknown origin) stably expressed in HEK293 cell membranes assessed as inhibition of isoproterenol-induced cAMP production preincubated for 15 mins followed by isoproterenol addition and measured after 30 mins by TR-FRET assay; format: cell-based
Procedure, shortened: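 Membranes from HEK293 cells stably overexpressing β1AR; ligand's blockade of isoproterenol-stimulated cAMP production measured; pIC50 as mean ± SEM from 3-8 independent experiments run in duplicate.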

[2] = molecular target: T2, Beta-2 adrenergic receptor (Homo sapiens, UniProt P07550); experiment: Antagonist activity at beta2 adrenergic receptor (unknown origin) stably expressed in HEK293 cell membranes assessed as inhibition of isoproterenol-induced cAMP production preincubated for 15 mins followed by isoproterenol addition and measured after 30 mins by TR-FRET assay; format: functional, cell-based
Homo sapiens [3] = organism: Homo sapiens; experiment: Selectivity ratio of IC50 for antagonist activity at beta1 adrenergic receptor (unknown origin) stably expressed in HEK293 cell membranes to IC50 for antagonist activity at beta2 adrenergic receptor (unknown origin) stably expressed in HEK293 cell membranes; format: cell-based
[4] = molecular target: T2, Beta-2 adrenergic receptor; experiment: Antagonist activity at beta2 adrenergic receptor (unknown origin) expressed in HEK293 cell assessed as inhibition of isoproterenol-induced cAMP production preincubated for 15 mins followed by isoproterenol addition and measured after 15 mins; format: functional, cell-based
[5] = molecular target: T1, Beta-1 adrenergic receptor; experiment: Displacement of [3H]DHA from beta1 adrenergic receptor (unknown origin) stably expressed in HEK293 cell membranes measured after 90 mins by scintillation counting analysis
[6] = molecular target: T2, Beta-2 adrenergic receptor; experiment: Displacement of [3H]DHA from beta2 adrenergic receptor (unknown origin) stably expressed in HEK293 cell membranes measured after 90 mins by scintillation counting analysis
Homo sapiens [7] = organism: Homo sapiens; experiment: Selectivity ratio of Ki for displacement of [3H]DHA from beta1 adrenergic receptor (unknown origin) stably expressed in HEK293 cell membranes to displacement of [3H]DHA from beta2 adrenergic receptor (unknown origin) stably expressed in HEK293 cell membranes

T1 sequence (P08588 whole entry): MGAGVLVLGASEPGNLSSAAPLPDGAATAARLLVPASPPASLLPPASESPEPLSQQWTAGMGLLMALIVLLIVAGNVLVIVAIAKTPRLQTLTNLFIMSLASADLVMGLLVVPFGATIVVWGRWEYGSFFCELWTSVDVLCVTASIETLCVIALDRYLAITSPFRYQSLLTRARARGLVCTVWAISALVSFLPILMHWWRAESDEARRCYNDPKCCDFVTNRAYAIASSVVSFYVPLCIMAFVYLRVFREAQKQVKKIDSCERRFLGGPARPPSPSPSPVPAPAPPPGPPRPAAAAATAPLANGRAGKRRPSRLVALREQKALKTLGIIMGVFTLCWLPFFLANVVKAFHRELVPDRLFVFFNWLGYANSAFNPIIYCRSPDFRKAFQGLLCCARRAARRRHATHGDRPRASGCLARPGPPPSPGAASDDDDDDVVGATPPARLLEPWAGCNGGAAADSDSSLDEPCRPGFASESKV
T2 sequence (P07550 whole entry): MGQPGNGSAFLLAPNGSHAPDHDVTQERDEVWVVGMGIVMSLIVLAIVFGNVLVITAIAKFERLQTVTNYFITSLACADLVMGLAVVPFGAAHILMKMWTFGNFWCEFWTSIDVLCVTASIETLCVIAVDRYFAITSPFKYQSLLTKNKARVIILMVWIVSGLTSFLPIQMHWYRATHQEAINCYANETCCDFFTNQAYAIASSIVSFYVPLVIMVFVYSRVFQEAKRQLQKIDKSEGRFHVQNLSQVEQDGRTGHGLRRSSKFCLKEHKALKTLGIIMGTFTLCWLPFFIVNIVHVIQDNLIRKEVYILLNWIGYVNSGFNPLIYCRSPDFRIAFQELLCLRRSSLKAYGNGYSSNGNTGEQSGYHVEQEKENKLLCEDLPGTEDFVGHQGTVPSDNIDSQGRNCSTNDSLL

Row | IC50 [1] [nM] | IC50 [2] [nM] | IC50 [4] [nM] | Ki [5] [nM] | Ki ([6]; read-out: pKi (converted)) [nM] | Ki [6] [nM] | Structure (SMILES) | Ratio IC50 (Homo sapiens [3]) | Ratio Ki (Homo sapiens [7])
1 | 182 | 11.2 | – | – | – | – | CC(C)NC[C@H](O)COc1ccccc1CCCC(=O)NCCCCNC(=O)CCCc1ccccc1OC[C@@H](O)CNC(C)C | 16.2 | –
2 | 28.2 | 6.46 | – | – | – | – | CC(C)NC[C@H](O)COc1ccccc1CCCC(=O)NCCCNC(=O)CCCc1ccccc1OC[C@@H](O)CNC(C)C | 4.3 | –
3 | 14.5 | 1.58 | 1.78 | 3.98 | 0.38 | – | CC(C)NC[C@H](O)COc1ccccc1CCCCNC(=O)NCCCCc1ccccc1OC[C@@H](O)CNC(C)C | 9.2 | 10.5
4 | 11000 | 2630 | 214 | 2570 | 468 | – | CC(C)NC[C@H](O)COc1ccccc1CC(=O)NCCNC(=O)Cc1ccccc1OC[C@@H](O)CNC(C)C | 4.1 | 5.5
5 | 97.7 | 74.1 | – | – | – | – | CC(C)NC[C@H](O)COc1ccccc1OCCOCCOCCOc1ccccc1OC[C@@H](O)CNC(C)C | 1.3 | –
6 | 126 | 16.2 | 2.19 | 19.5 | 3.47 | – | CC(C)NC[C@H](O)COc1ccccc1CCNC(=O)NCCc1ccccc1OC[C@@H](O)CNC(C)C | 7.7 | 5.62
7 | 26.3 | 6.61 | 1.55 | 8.91 | 0.759 | 1.29 | CC(C)NC[C@H](O)COc1ccccc1CCCC(=O)NCCNC(=O)CCCc1ccccc1OC[C@@H](O)CNC(C)C | 4 | 11.8
8 | – | 13.8 | – | – | – | – | COc1ccccc1CCCNC(=O)NCCCc1ccccc1OC[C@@H](O)CNC(C)C | – | –
9 | 490 | 64.6 | 6.31 | 83.2 | 15.5 | – | CC(C)NC[C@H](O)COc1ccccc1Cn1cc(CNCc2cn(Cc3ccccc3OC[C@@H](O)CNC(C)C)nn2)nn1 | 7.6 | 5.37
10 | 4470 | 214 | – | – | – | – | CC(C)NC[C@@H](O)COc1ccccc1CCCC(=O)NCCNC(=O)CCCc1ccccc1OC[C@H](O)CNC(C)C | 20.9 | –
11 | – | 5.89 | – | – | – | – | CC(C)NC[C@H](O)COc1ccccc1CCCC(=O)NCCNC(=O)CCCc1ccccc1 | – | –
12 | 2040 | 75.9 | 3.31 | 269 | 11.7 | – | CC(C)NC[C@H](O)COc1ccccc1CCC(=O)NCCNC(=O)CCc1ccccc1OC[C@@H](O)CNC(C)C | 26.5 | 22.9
13 | – | 64.6 | – | – | – | – | CCCC(=O)NCCNC(=O)CCCc1ccccc1OC[C@@H](O)CNC(C)C | – | –
14 | 3630 | 170 | 12 | 479 | 38.9 | – | CC(C)NC[C@H](O)COc1ccccc1-n1cc(CNCc2cn(-c3ccccc3OC[C@@H](O)CNC(C)C)nn2)nn1 | 21.4 | 12.3
15 | 13.8 | 6.92 | 25.7 | 1.26 | 1.15 | – | CC(C)NC[C@H](O)COc1ccccc1CCCCCCCCCCCCc1ccccc1OC[C@@H](O)CNC(C)C | 2 | 1.1
16 | 11.2 | 3.8 | 13.8 | 1.82 | 1.51 | – | CC(C)NC[C@H](O)COc1ccccc1CCCCCCCCCCc1ccccc1OC[C@@H](O)CNC(C)C | 2.9 | 1.2
17 | 20 | 2.34 | 5.25 | 4.17 | 0.794 | – | CC(C)NC[C@H](O)COc1ccccc1CCCCCCCCc1ccccc1OC[C@@H](O)CNC(C)C | 8.6 | 5.25
18 | 4.68 | 2.88 | 1.2 | 1.1 | 0.437 | – | CC(C)NC[C@H](O)COc1ccccc1CCCn1cc(CNCc2cn(CCCc3ccccc3OC[C@@H](O)CNC(C)C)nn2)nn1 | 1.6 | 2.51
19 | – | 85.1 | – | – | – | – | CCCNC(=O)NCCCc1ccccc1OC[C@@H](O)CNC(C)C | – | –
20 | 1780 | 8.32 | – | – | – | – | CC(C)NC[C@H](O)COc1ccccc1CCC(=O)NCCCNC(=O)CCc1ccccc1OC[C@@H](O)CNC(C)C | 214 | –
21 | 27.5 | 3.8 | 3.24 | 6.46 | 0.955 | – | CC(C)NC[C@H](O)COc1ccccc1CCCCCCc1ccccc1OC[C@@H](O)CNC(C)C | 7.2 | 6.76
22 | 372 | 7.59 | 1.58 | 44.7 | 1.17 | 1.91 | CC(C)NC[C@H](O)COc1ccccc1CCCNC(=O)NCCCc1ccccc1OC[C@@H](O)CNC(C)C | 49.2 | 38
23 | 19.5 | 4.68 | 2.04 | 2.88 | 0.891 | – | CC(C)NC[C@H](O)COc1ccccc1CCn1cc(CNCc2cn(CCc3ccccc3OC[C@@H](O)CNC(C)C)nn2)nn1 | 4.2 | 3.24
24 | – | 14.1 | – | – | – | – | CC(C)NC[C@H](O)COc1ccccc1CCCNC(=O)NCCCc1ccccc1 | – | –
25 | 234 | 46.8 | – | – | – | – | CC(C)NC[C@H](O)COc1ccccc1OCCOCCOc1ccccc1OC[C@@H](O)CNC(C)C | 5 | –
26 | 5.62 | 1.74 | – | – | – | – | CC(C)NC[C@H](O)COc1ccccc1CCCCCNC(=O)NCCCCCc1ccccc1OC[C@@H](O)CNC(C)C | 3.2 | –
27 | – | 3.89 | – | – | – | – | COc1ccccc1CCCC(=O)NCCNC(=O)CCCc1ccccc1OC[C@@H](O)CNC(C)C | – | –
